Hits are enriched below; roughly 2.6% of the tested compounds scored in any of these assays.
Yeast growth inh – growth inhibitors of yeast BB579 in restrictive medium, primary screen, yeast lifespan-shortening project, S. cerevisiae; OD615, 48 h; inhibition, % at 10 µM; 0.51% of 140,000 active; AID 804, 2007;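 active = inhibition above a set limit, 3 SD over the mean compound inhibition, cut at about 44% in these data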
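Test system: DeaD yeast strain BB579 / Buffer or medium: restrictive glucose-based CSMM-D medium / Doses: single 10 µM dose / Schedule: 4 h cell preincubation, 48 h compound exposure, 30 °C humidified / Technique: culture absorbance at 615 nm / Controls: amphotericin B positive control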
RAM network inh – inhibitors of the yeast RAM network, primary screen, dse1pr::URA3 reporter, 5-FOA selection; S. cerevisiae dse1pr::URA3 reporter, 5-FOA growth OD615, 2 d; analog-sensitive cbk1-as2 kinase mutant strain; inhibition, % at 50 µM; 1.8% of 190,000 active; AID 868, 2007;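 active = inhibition above a set limit, 3 SD over mean compound inhibition, cut at about 8.4% in these data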;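 note: 0% = DMSO-only wells with no growth and 100% = 10 µM 1-NA-PP1 full growth; inhibition rescues growth on 5-FOA so higher OD means more RAM inhibition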
Yeast lifespan up – compounds extending yeast replicative lifespan, primary screen, S. cerevisiae, OD615; inhibition of the nicotinamide effect, % at 10 µM; AID 775, 2007; S. cerevisiae growth with nicotinamide; deaD strain in restrictive glucose medium; 0.68% of 130,000 active;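 active = inhibition above a set limit, placed 3 SD over the median of all compounds, cut at about 26% in these data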;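 note: 0% = nicotinamide-treated wells and 100% = cells grown without nicotinamide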
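assay system = DeaD-strain S. cerevisiae | measured by = absorbance at 615 nm | probe or stimulus = nicotinamide 1.5 mM | buffer or medium = CSMM-D glucose medium, restrictive | times = 48 h at 30 °C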
Starred values were filed as active, the others as inactive; . = not tested or not shown.

SMILES | Yeast growth inh | RAM network inh | Yeast lifespan up
CCCc1sc(N/N=C/c2ccccn2)nc1-c1ccc(F)cc1 | -33 | 3 | .
N#CCCN(Cc1cccnc1)C(=O)c1sc2cc(F)ccc2c1Cl | -58 | 1 | 8
CCCCOc1ccc(CC2CCC(=O)NC2=O)cc1 (stereo unspecified) | . | 0 | .
CCOC(=O)CSc1ccc(S(=O)(=O)N2CCCCC2)cc1[N+](=O)[O-] | -51 | 8.7* | 8
C=CCN(C(=O)CNC(=O)c1cccs1)C(C(=O)NC1CCCCC1)c1cccnc1 (stereo unspecified) | . | 0 | .
Cc1ccc(NC(=O)CSc2ccccc2NC(=O)c2ccccc2Cl)cc1Cl | -8 | 2 | 2
O=C(NNS(=O)(=O)c1ccc2ccccc2c1)c1cccnc1 | -12 | 1 | -1
Cc1cc(O)c(/C=N/Nc2cccc(Cl)c2)c(=O)o1 | 98* | -1 | -26
CN=c1scc(C)n1/N=C/c1cc(Br)c(O)c(Br)c1 | . | 10* | .
CN(C)CCNC=C(C(=O)Nc1ccc(Cl)cc1Cl)C(=O)Nc1ccc(Cl)cc1Cl | 99* | 9.0* | -21
Cc1cccc(NC(=O)CSc2nnnn2-c2ccc3c(c2)OCCO3)n1 | . | 4 | .
COC(=O)C(NNc1ccccc1C)(NC(=O)c1ccc(F)cc1)C(F)(F)F (stereo unspecified) | -90 | 5 | 14
O=C(/C=C/c1ccc2c(c1)OCO2)NCCSCc1cccc(Cl)c1 | -19 | 9.0* | -12
C=CCN1C(=O)/C(=C\c2ccco2)C(C(=O)OC)=C1C | -11 | 0 | -7
COc1cnc(-c2ccccc2)nc1Oc1ccccc1C | -33 | 6 | -18
CC(=O)N1c2ccc3ccccc3c2C(C)CC12CCCCC2 (stereo unspecified) | -34 | 10* | 20
CCn1c2ccccc2c2cc(NC(=O)CSc3nccc(=O)[nH]3)ccc21 | . | 4 | .
O=C(CSc1nc(-c2ccccc2)cs1)Nc1nccs1 | -1 | 4 | -10
Cc1ccc2nc(N3C(=O)C(O)=C(C(=O)c4ccco4)C3c3cccs3)sc2c1 (stereo unspecified) | -31 | 5 | 61*
CC(C)CNC(=O)COC(=O)c1ccccc1SCC(=O)NCC(C)C | . | 2 | .
CC1CCC2C(=O)N(c3ccccc3OC(=O)c3ccccc3F)C(=O)C2C1 (stereo unspecified) | . | 1 | .
Cc1cc(C)c2nc(-c3ccccn3)cc(C(=O)NCCc3ccc(S(N)(=O)=O)cc3)c2c1 | . | 10* | .
O=C(CSc1ccc(F)cc1)Nc1ccccc1Br | . | 11* | .
CCn1c(/C=C/c2c(C)[nH]c3ccccc23)nc2ccccc2c1=O | -15 | 7 | 0
CC(=O)c1cccc(NC(=O)/C(=C\c2cccnc2)NC(=O)c2ccco2)c1 | . | 0 | .
SMILES | Yeast growth inh | RAM network inh | Yeast lifespan up
Cc1ccc(Cl)cc1NC(=S)N(CCCN1CCN(C)CC1)Cc1ccco1 | . | 1 | .
COCCCn1cc(C(=O)c2ccccc2OCC(=O)Nc2cccc(F)c2)cc(C#N)c1=O | . | 6 | .
Cc1ccc(SCc2ccc(C(=O)Nc3ccccc3C(=O)NC(C)C)cc2)cc1 | -39 | 9.1* | 5
Cc1ccc(OCC(=O)NC(=S)Nc2ccc3c4c(cccc24)CC3)cc1 | 23 | 6 | 1
CC(=O)c1cccc(NS(=O)(=O)c2ccc(N/C=C\C(=O)c3ccc(F)cc3)cc2)c1 | -34 | 3 | -11
O=C(NCC1CCCO1)C(c1ccc(N2CCOCC2)cc1)N(C(=O)Cn1nnc2ccccc21)c1ccccc1F (stereo unspecified) | . | 0 | .
COc1ccc(N(C(=O)C(C)C)S(=O)(=O)c2cccc([N+](=O)[O-])c2)cc1 | . | 6 | .
CCn1c(SCc2ccc(Cl)cc2Cl)nc2nc3c(cc2c1=O)CCCC3 | -36 | 4 | -7
CSCCC(NS(=O)(=O)c1ccc(Cl)cc1)C(=O)OCC(=O)c1c(C)[nH]c2ccccc12 (stereo unspecified) | -23 | 10* | 1
CCOc1ccc2c(c1)c(N=Nc1cccc(C(=O)O)c1)c(O)n2C | -48 | 10* | 6
O=Nc1c(O)n(Cc2ccc(Cl)c(Cl)c2)c2ccccc12 | 87* | 1 | -34
O=C(NCc1ccccc1)C1=C[C@H](c2csc3ccccc23)C[C@H](OCCCCO)O1 | . | 11* | .
CCCNC(=O)CN(c1cccc(F)c1)S(C)(=O)=O | 4 | 1 | 4
CCC(C(=O)OCC(=O)Nc1cc(Cl)cc(Cl)c1)c1ccccc1 (stereo unspecified) | -63 | 11* | 2
CCc1ccc2c(c1)C1(C(=O)N2)N2CCCC2C(C(=O)c2ccc3ccccc3c2)C12C(=O)Nc1ccccc12 (stereo unspecified) | -21 | 4 | 3
Cc1oc(CC(C)C)c(CN)c1C(=O)O | -27 | -1 | -20
CCC(Sc1nc(N)cc(=O)[nH]1)C(=O)Nc1cc(C)on1 (stereo unspecified) | . | 0 | .
COc1ccc(N2CCN(C(=S)Nc3ccc(C)cc3)CC2)cc1 | . | 3 | .
O=C(O)c1ccccc1Nc1ccc([N+](=O)[O-])cc1 | 95* | 1 | -5
Cc1ccc(Oc2nc(CN3CCOCC3)nc3sc4c(c23)CCC(C)C4)cc1C (stereo unspecified) | 81* | 1 | -8
COc1cc(-c2n[nH]c(=S)n2-c2ccc(C)cc2)cc(OC)c1OC | . | 7 | .
O=C1CCN(c2ccc([N+](=O)[O-])cc2F)CC1 | . | 3 | .
COc1ccc(/C=C/C(=O)Nc2cccc(S(=O)(=O)N3CCCC3)c2)cc1OC | . | 8.5* | .
CCOc1cc(C2/C(=C(/O)c3ccc(OC(C)C)cc3)C(=O)C(=O)N2CCCOC)ccc1O (stereo unspecified) | -71 | 8.5* | -15
O=C(O)C(NS(=O)(=O)c1ccc(F)cc1)c1ccccc1 (stereo unspecified) | . | 3 | .
SMILES | Yeast growth inh | RAM network inh | Yeast lifespan up
CCOc1ccc(NC(=O)CSCc2cnn(-c3ccccc3)c2-n2cccc2)cc1 | -60 | 10* | 1
C=CCn1c(SCC(=O)OCC)nc(C(F)(F)F)cc1=O | . | -2 | .
NNC(=O)c1ccc(COc2ccc3c(c2)CCC3)cc1 | 30 | -1 | -5
O=c1c2cc(Br)ccc2nc(-c2ccc([N+](=O)[O-])cc2)n1O | . | -1 | .
Nc1nc(=S)[nH]c2c1C1(CCCCC1)Cc1ccccc1-2 | -7 | -1 | 0
Cc1nn(-c2ccccc2)c2sc(C(=O)O)cc12 | 50* | 0 | -26
NC(=O)CN(c1ccc(Cl)cc1)S(=O)(=O)c1ccccc1 | -29 | 1 | 1
Cc1ccnc(NC(=O)Nc2ccc(Br)cc2Cl)c1 | . | 1 | .

Compound activity as filed in PubChem BioAssay.
